Source: ChEMBL document CHEMBL4354819, “Discovery of Novel Small Molecule Dual Inhibitors Targeting Toll-Like Receptors 7 and 8” (J Med Chem, 2019)
Activity calls are given as the source filed them. The calls are words filed in the database; no cut-off is given here.

How the values were obtained:
[1] = biological target: T1, Toll-like receptor 7 (Homo sapiens, UniProt Q9NYK1); experiment: Inhibition of human TLR7 expressed in HEK293 cells assessed as reduction in R848-induced NFkappaB production incubated for 16 hrs by quanti-blue SEAP assay; type: cell-based
T1 sequence (Q9NYK1 whole entry): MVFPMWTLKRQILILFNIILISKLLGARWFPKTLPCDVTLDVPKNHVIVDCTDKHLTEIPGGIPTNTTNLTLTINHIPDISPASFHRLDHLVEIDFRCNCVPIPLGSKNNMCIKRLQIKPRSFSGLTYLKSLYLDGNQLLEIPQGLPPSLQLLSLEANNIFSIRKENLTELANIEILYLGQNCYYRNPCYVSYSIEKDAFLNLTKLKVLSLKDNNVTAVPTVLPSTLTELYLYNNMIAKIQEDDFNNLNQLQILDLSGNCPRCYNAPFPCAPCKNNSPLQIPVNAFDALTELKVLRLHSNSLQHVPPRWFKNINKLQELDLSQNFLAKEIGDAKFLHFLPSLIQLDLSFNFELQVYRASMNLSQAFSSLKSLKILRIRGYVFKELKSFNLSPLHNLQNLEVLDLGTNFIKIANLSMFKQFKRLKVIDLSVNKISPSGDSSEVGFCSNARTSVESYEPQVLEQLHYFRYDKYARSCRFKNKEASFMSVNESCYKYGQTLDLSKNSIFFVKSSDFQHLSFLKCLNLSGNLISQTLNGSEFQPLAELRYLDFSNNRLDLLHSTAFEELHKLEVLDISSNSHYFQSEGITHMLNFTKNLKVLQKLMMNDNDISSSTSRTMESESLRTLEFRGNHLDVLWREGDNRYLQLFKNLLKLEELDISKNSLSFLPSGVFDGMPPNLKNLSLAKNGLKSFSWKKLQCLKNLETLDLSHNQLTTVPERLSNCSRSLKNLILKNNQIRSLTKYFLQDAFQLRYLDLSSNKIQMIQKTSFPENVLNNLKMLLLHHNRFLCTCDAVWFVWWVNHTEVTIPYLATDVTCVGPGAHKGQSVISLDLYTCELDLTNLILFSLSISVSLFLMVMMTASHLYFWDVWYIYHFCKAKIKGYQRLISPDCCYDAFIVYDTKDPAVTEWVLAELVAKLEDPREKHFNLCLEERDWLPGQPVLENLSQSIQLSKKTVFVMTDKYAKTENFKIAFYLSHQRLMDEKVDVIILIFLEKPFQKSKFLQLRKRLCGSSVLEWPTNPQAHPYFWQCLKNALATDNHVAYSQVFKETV
Outline: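 HEK 293-Blue cells stably expressing hTLR7 or hTLR8 with an inducible SEAP reporter were incubated 16 h with compound under 1 µg/mL R848 stimulation. SEAP was read at 620 nm. Data were normalized to the R848 control, and IC50 was taken from concentration-response curves. […] Mean ± s.d., n = 3 independent experiments.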

[2] = test system: THP-1; experiment: Inhibition of IFN mediated immune response in human THP1 cells assessed as inhibition of G3-YSD-induced cGAS signalling pathway at 20 uM incubated for 16 hrs by luciferase assay; type: functional, cell-based
Outline: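 THP1-Dual monocytes carrying Lucia luciferase and SEAP reporters were stimulated with 3p-hpRNA (RIG-I agonist) or Y-form dsDNA G3-YSD (cGAS agonist), with or without compound. Secreted Lucia luciferase luminescence was measured as the type I IFN read-out. Mean ± s.d., n = 3 independent experiments.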

[3] = biological target: Toll-like receptor 7 (Mus musculus) (UniProt P58681); experiment: Inhibition of endogenous mouse TLR7 in mouse RAW264.7 cells assessed as resiquimod-induced NO production at > 5 uM incubated for 18 to 24 hrs
[4] = biological target: T2, Toll-like receptor 8 (Homo sapiens) (UniProt Q9NR97); experiment: Inhibition of human TLR8 expressed in HEK293 cells assessed as reduction in R848-induced NFkappaB production at 0.5 uM incubated for 16 hrs by quanti-blue SEAP assay; type: cell-based
T2 sequence (whole entry): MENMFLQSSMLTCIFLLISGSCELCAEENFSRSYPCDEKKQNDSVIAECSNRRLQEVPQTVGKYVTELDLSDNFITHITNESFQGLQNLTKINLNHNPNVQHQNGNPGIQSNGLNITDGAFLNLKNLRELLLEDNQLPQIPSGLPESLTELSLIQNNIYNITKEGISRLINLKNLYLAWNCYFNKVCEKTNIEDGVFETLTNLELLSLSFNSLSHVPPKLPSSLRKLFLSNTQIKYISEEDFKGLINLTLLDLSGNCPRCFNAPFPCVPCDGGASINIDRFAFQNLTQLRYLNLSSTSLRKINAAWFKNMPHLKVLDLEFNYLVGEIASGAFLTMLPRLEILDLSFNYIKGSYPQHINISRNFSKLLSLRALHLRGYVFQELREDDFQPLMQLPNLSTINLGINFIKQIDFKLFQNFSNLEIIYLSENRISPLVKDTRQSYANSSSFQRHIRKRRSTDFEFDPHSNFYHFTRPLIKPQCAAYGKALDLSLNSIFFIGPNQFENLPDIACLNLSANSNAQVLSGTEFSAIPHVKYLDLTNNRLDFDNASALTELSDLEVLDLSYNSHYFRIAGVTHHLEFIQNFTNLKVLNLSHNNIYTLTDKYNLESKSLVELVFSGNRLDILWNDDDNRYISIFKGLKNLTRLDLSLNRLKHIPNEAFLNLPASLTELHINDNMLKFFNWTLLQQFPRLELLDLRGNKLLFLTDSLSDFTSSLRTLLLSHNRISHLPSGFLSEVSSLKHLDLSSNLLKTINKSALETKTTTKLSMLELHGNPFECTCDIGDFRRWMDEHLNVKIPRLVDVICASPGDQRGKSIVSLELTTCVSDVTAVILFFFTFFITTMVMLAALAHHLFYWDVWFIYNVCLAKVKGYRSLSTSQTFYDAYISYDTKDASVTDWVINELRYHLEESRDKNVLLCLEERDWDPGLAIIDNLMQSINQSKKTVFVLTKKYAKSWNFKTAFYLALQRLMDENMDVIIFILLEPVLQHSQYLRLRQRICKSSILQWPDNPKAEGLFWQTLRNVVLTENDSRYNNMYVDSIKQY

[5] = biological target: T3, Toll-like receptor 7 (Homo sapiens) (UniProt Q9NYK1); experiment: Inhibition of human TLR7 expressed in HEK293 cells assessed as reduction in resiquimod-induced NFkappaB production at 0.5 uM incubated for 16 hrs by quanti-blue SEAP assay; type: cell-based
T3 sequence (whole entry): T1 sequence (Q9NYK1 whole entry)
Outline: (§1)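 Selectivity panel in stably transfected HEK 293-Blue cells, each overexpressing one human TLR with an inducible SEAP reporter. Agonists: Pam3CSK4 (TLR1/2), Pam2CSK4 (TLR2/6), poly(I:C) (TLR3), LPS (TLR4), R848 (TLR7/8), ODN 2006 (TLR9). Cells were exposed to compound for 16 h. Activity = (raw − untreated)/(ligand + solvent − untreated), with ligand + solvent set as 100%.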

[6] = biological target: T2, Toll-like receptor 8 (Homo sapiens); experiment: Inhibition of human TLR8 expressed in HEK293 cells assessed as reduction in R848-induced NFkappaB production at 5 to 20 uM incubated for 16 hrs by quanti-blue SEAP assay; type: cell-based; outline: as §1

Sequence of Toll-like receptor 7 (Mus musculus) (P58681 whole entry, looked up): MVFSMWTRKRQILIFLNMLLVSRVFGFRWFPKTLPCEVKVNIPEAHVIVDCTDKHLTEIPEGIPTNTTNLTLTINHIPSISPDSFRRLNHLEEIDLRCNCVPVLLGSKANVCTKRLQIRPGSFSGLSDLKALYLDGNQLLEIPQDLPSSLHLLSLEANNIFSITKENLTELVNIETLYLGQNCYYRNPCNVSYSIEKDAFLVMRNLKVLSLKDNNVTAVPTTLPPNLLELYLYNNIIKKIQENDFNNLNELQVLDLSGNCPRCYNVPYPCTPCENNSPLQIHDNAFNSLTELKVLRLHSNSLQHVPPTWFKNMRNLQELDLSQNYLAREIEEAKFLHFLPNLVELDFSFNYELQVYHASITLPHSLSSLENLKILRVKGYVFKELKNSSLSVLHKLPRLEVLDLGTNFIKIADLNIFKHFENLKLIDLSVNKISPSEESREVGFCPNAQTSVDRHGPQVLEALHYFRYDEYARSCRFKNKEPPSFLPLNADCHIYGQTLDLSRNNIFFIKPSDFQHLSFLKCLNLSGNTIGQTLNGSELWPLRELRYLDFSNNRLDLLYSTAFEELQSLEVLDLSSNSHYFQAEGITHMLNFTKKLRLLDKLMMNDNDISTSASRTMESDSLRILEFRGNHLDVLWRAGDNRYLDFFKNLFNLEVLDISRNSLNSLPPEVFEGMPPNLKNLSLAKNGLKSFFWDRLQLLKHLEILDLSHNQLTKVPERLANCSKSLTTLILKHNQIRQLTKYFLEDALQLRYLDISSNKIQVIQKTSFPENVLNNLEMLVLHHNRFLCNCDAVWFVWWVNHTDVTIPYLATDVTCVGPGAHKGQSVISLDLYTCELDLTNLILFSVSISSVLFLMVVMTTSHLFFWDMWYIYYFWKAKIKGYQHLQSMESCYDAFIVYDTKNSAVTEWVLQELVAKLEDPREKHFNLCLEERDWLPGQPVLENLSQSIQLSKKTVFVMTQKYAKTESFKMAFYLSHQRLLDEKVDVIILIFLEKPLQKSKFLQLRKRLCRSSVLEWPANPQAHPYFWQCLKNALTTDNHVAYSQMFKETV

| IC50 [1] | inhibition [3] | inhibition [4] | inhibition [5] | inhibition [6] | SMILES | inhibition [2] |
| --- | --- | --- | --- | --- | --- | --- |
| 2.88 µM |  |  |  |  | O=C(Nc1ccc(Oc2cc(C(F)(F)F)cc(C(F)(F)F)c2)cc1)c1c(F)cccc1Cl |  |
| > 20 µM | Active |  |  |  | O=[N+]([O-])c1c(I)cccc1Oc1ccc(-c2nnco2)cc1 | Active |
|  |  | inactive | inactive | Active | O=C(Nc1ccc(Oc2cncc(C(F)(F)F)c2)cc1)c1c(F)cccc1Cl |  |
| > 50 µM | Active | inactive | inactive | Active | O=C(Nc1ccc(Oc2cc(C(F)(F)F)cc(C(F)(F)F)c2)cc1)c1c(F)cccc1I |  |
